Screening results: PubChem BioAssay, several laboratories
hERG rescue – compounds protecting human hERG from proarrhythmic drug block | activation (rescue from dofetilide block), less the hit threshold, % at 10 µM | CHO-hERG, FluxOR thallium flux, dofetilide IC70 present | Q12809 | 310,000 tested, 0.51% active;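 active = activation above the mean of controls blocked by dofetilide plus 5 SD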;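 also: thallium influx through hERG after potassium depolarization seen as dye fluorescence rise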
SUMO Mot1 rescue – SUMOylation pathway inhibition by Mot1-301 growth rescue. 320,000 tested, 1% active. growth rescue, % at 18.8 µM. AID 2716. S. cerevisiae Mot1-301 growth rescue, ATP luminescence, 38.5C; percent above DMSO median, 100 means doubled;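 active = every valid replicate shows activation above 250% relative to neutral control wells; inactive = the rest, any valid replicate at or below 250%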
KCNQ1 pot – potentiators or activators of human KCNQ1 potassium channel; 310,000 tested, 0.35% active; CHO-K1 KCNQ1, thallium flux FluxOR fluorescence; active compounds read high; B-score at 10 µM; AID 2648; P51787;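 active = fluorescence ratio B-score, a plate-corrected score, at least three library SD, with initial intensity B-score within 5 SD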
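Assay system: stable KCNQ1 CHO-K1 line; medium: assay buffer, equal DMSO in all wells; timing: 90 min dye loading and 20 min compound exposure, both at room temperature; technique: kinetic FluxOR thallium fluorescence, 10-s 1-Hz baseline, 110-s post-stimulus read; read-out basis: B score of baseline-normalized fluorescence ratio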
KCNQ1 block – inhibitors of human KCNQ1 potassium channel | P51787 | CHO-K1 KCNQ1, FluxOR thallium flux fluorescence; active compounds read high | B-score at 10 µM | 310,000 tested, 1.3% active;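 active = compounds whose thallium flux B-score, printed positive for inhibition, exceeds three library SD while starting fluorescence stays within three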;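 also: channel opened by potassium depolarization with thallium stimulus after 20 min compound exposure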
AI-2 QS mod – modulates the Vibrio harveyi AI-2 quorum sensing system; activity change, % at 7.5 µM; Vibrio harveyi JMH597 AI-2 luminescence/OD600 ratio, 9 h; active compounds read low; strain lacks LuxN and CqsS sensors; 0 = neutral-control median; 300,000 tested, 0.4% active; AID 2094; in the data active = activity change below about -75%, passing the limit was not always enough;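 also: luminescence divided by OD600 gain over 9 h not by final OD600 alone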
KCC2 mod – modulators of human KCC2 chloride dependent transport; 190,000 tested, 2.2% active; KCC2 cells, thallium flux FluoZin-2 fluorescence; B-score of Tl+ flux slope (higher = more flux/activation; lower = inhibition) at 10 µM; Q9H2X9;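 active = thallium flux slope and its plate-corrected score both differing from the plate sample mean at a set confidence after two filtering rounds, in either direction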;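 also: slope of fluorescence scaled to starting intensity during 10 to 20 s after thallium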
KCNQ1 inh valid – human KCNQ1 channel inhibition, validation assay. shares compounds with KCNQ1 block. KCNQ1 cell line, FluxOR thallium flux fluorescence. inhibition, % at 10 µM. 1,600 tested, 93% active. AID 588353;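 active = primary screen active, with duplicate mean exceeding buffer control mean plus 3 SD of buffer wells, cut at about 28% in these data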
CHO Tl flux – KCNQ1 inhibitor counter-screen hit in parental CHO cells; shares compounds with KCNQ1 block; parental CHO-K1, FluxOR thallium flux fluorescence ratio; active compounds read low; zero means no signal rise above baseline; fluorescence ratio (Tl flux) at 10 µM; 1,600 tested, 21% active; AID 588366;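 active = mean of duplicate thallium-flux fluorescence ratios in parental host cells more than 5 SD below the buffer control mean, cut at about 0.38 in these data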;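 also: ratio is peak minus minimum fluorescence divided by baseline fluorescence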
KCNQ1 ephys val – confirmation of human KCNQ1 potassium channel inhibitors by electrophysiology. shares compounds with KCNQ1 block. KCNQ1-CHO cells, automated patch clamp current. calls only at 10 µM. 490 tested, 20% active. AID 624120;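 active = KCNQ1 current drop exceeding 3 SD of negative control wells, seen in both duplicate runs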;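 also: steady state current during a 2 s step from -80 to +40 mV; negative values mean current inhibition and positive values mean potentiation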
KCNQ2 inh – rat KCNQ2 inhibition in KCNQ1 inhibitor specificity screen; shares compounds with KCNQ1 block; KCNQ2 cells, FluxOR thallium flux fluorescence; inhibition, % at 10 µM; 1,600 tested, 71% active;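 active = mean percent inhibition of the KCNQ2 thallium signal more than 5 SD above the buffer-only control wells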;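 also: KCNQ2 expressed in CHO cells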
KCNQ1-KCNE1 inh – selectivity of KCNQ1 inhibitors: inhibition of human KCNQ1/KCNE1 channel | shares compounds with KCNQ1 block | KCNQ1/KCNE1 cells, FluxOR thallium flux fluorescence | inhibition, % at 10 µM | 1,600 tested, 77% active;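 active = mean percent inhibition of duplicate wells above the buffer-only control mean plus 3 SD of those controls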
Of the large screens only hits and unclear results are named; the others gave an inactive call (follow-up assays come after a bar, where shown). Rows were chosen to be rich in hits. Some 4.2% of all compounds tested hit in one or more screens of this group.

O=C(CSc1ccc2ccccc2c1)Nc1ccncc1	KCNQ1 block 7 | KCNQ1 inh valid 90 | CHO Tl flux inactive | KCNQ1 ephys val inactive | KCNQ2 inh 75% | KCNQ1-KCNE1 inh inactive
CC1CCCCN1CC(O)COCCC12CC3CC(CC(C3)C1)C2 (stereo not given)	KCNQ1 block 8 | KCNQ1 inh valid 90 | CHO Tl flux inactive | KCNQ1 ephys val active | KCNQ2 inh 71% | KCNQ1-KCNE1 inh 64%
O/N=C\c1ccc2noc(-c3ccc(Cl)cc3)c2c1	none (no result: KCC2 mod)
CCOC(=O)c1sc(NC(=O)CSc2ncn(-c3ccccc3)n2)nc1C	KCNQ1 block 16 | KCNQ1 inh valid 26 | CHO Tl flux inactive | KCNQ2 inh inactive | KCNQ1-KCNE1 inh inactive
COc1ccc(CNS(=O)(=O)c2cc3c4c(c2)C(C)C(=O)N4CCC3)cc1 (stereo not given)	none (no result: KCC2 mod)
Cc1ccc2ncc(S(=O)(=O)c3ccccc3)c(N3CCCCC3C)c2c1 (stereo not given)	KCNQ1 block 7 (no result: KCC2 mod) | KCNQ1 inh valid 126.0 | CHO Tl flux 0.322 | KCNQ2 inh 130.7% | KCNQ1-KCNE1 inh active
COC(=O)c1ccc(NC(=S)NC2CC2)cc1	none
Cc1onc(-c2ccccc2)c1CNC(=O)Nc1cccc(Cl)c1	KCNQ1 block 7 (no result: KCC2 mod) | KCNQ1 inh valid 76 | CHO Tl flux inactive | KCNQ2 inh 74% | KCNQ1-KCNE1 inh 79%
CCc1noc(C)c1C(=O)N1CCOCC1	none
Cn1ncc(Cl)c1C(=O)NC(=S)Nc1sc2c(c1C#N)CCCCC2	none
Cc1nc(-c2ccc(S(=O)(=O)Oc3ccc(Cl)cc3Cl)s2)cs1	KCNQ1 block 10 | KCNQ1 inh valid 126 | CHO Tl flux inactive | KCNQ1 ephys val inactive | KCNQ2 inh 121% | KCNQ1-KCNE1 inh active
CCn1nccc1C(=O)Nc1cc(Cl)cc(Cl)c1	KCNQ1 block 6 | KCNQ1 inh valid 31.0 | CHO Tl flux inactive | KCNQ2 inh inactive | KCNQ1-KCNE1 inh inactive
COc1ccc(N2CCN(C(=O)c3cc(=O)c4cc(C)c(C)cc4o3)CC2)cc1	none (no result: KCC2 mod)
Cc1noc(/C=C/N(C)C)c1S(=O)(=O)N1CCCC(C(=O)Nc2ccc(F)cc2F)C1 (stereo not given)	none (no result: KCC2 mod)
COc1ccc(NC(=O)c2cnn3c(C(F)(F)F)cc(-c4ccco4)nc23)cc1OC	none (no result: KCC2 mod)
CC(C)c1onc(C(=O)Nc2sc3c(c2C#N)CCC3)c1[N+](=O)[O-]	none
O=C(CN1C(=O)c2ccccc2C1=O)N1CCCCC1	none
CSc1cccc(NC(=O)N2CCc3ccc(NC(=O)c4ccccn4)cc3C2)c1	KCNQ1 block 6 (no result: KCC2 mod) | KCNQ1 inh valid 112 | CHO Tl flux inactive | KCNQ1 ephys val inactive | KCNQ2 inh 104% | KCNQ1-KCNE1 inh 178%
Cn1c(N)c(C(=O)COC(=O)c2cc(S(=O)(=O)N3CCOCC3)ccc2F)c(=O)n(C)c1=O	none (no result: hERG rescue, KCNQ1 pot, KCNQ1 block, AI-2 QS mod, KCC2 mod)
O=C(COc1ccc(Cl)cc1)NCc1nnc(SCC(=O)Nc2ccccc2F)o1	none
